According to ChEMBL document CHEMBL1152821, “Discovery of novel DNA gyrase inhibitors by high-throughput virtual screening” (Antimicrob Agents Chemother, 2007):
One block for each compound: values may come before it. Calls of active or inactive are those of the source. The rule behind the calls is not given here.

What was measured:
[1] = Inhibition of Escherichia coli recombinant DNA gyrase-mediated supercoiling of relaxed pRSET A-DNA by agarose gel electrophoresis
How it was run: (§1)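 Gyrase reconstituted from purified GyrA and GyrB (1:1.4); substrate is pRSET A relaxed with wheat germ topo I. 0.5 μg DNA and drug preincubated on ice 10 min in Tris-acetate pH 7.9, KOAc, Mg acetate, DTT, 1.5 mM ATP, spermidine, BSA. Started with 2.5 nM GyrA/3.5 nM GyrB, 30°C 30 min, then SDS/EDTA stop. 1% agarose gel, ethidium stain, densitometry; % supercoiled versus no-drug control.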

[2] = molecular target: T1, DNA gyrase (Escherichia coli) (UniProt P0AES6+P0AES4); assay: Inhibition of Escherichia coli recombinant DNA gyrase assessed as enzyme-mediated supercoiling of relaxed pRSET A-DNA at 170 uM by agarose gel electrophoresis in presence of 0.01% Triton X-100; type: protein-complex assay; parameters: scale not given: the % may be the effect or the level left; how it was run: as §1
[3] = molecular target: T1, DNA gyrase (Escherichia coli); assay: Inhibition of Escherichia coli recombinant DNA gyrase assessed as enzyme-mediated supercoiling of relaxed pRSET A-DNA at 170 uM by agarose gel electrophoresis; type: protein-complex assay; parameters: scale not given: the % may be the effect or the level left; how it was run: as §1
[4] = test system: Nucleic Acid; assay: Binding affinity to pGEM2 DNA assessed as DNA intercalation at >=50 uM by DNA unwinding assay; type: nucleic-acid assay
How it was run: (§2)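 Drug-induced DNA unwinding measured with pGEM2 plasmid DNA relaxed by wheat germ DNA topoisomerase I, following a previously described method.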

[5] = molecular target: T1, DNA gyrase (Escherichia coli); assay: Inhibition of Escherichia coli recombinant DNA gyrase assessed as enzyme-mediated supercoiling of relaxed pRSET A-DNA at 170 uM by agarose gel electrophoresis in presence of 0.025% Triton X-100; type: protein-complex assay; parameters: scale not given: the % may be the effect or the level left; how it was run: as §1
[6] = test system: Escherichia coli; assay: Antibacterial activity against Escherichia coli XL1-Blue assessed as growth inhibition at 21 uM after 60 mins; type: functional, organism-based
How it was run: (§3)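 Log-phase E. coli XL1-Blue (overnight LB cultures at 37°C diluted to OD595 0.05 in fresh LB, shaken at 37°C until log phase) transferred into flasks containing filter-sterilized drug at various concentrations. Shaking growth continued at 37°C. Growth followed by culture absorbance at OD595 over time.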

[7] = molecular target: T1, DNA gyrase (Escherichia coli); assay: Inhibition of Escherichia coli recombinant DNA gyrase assessed as enzyme-mediated supercoiling of relaxed pRSET A-DNA at 640 uM by agarose gel electrophoresis in presence of 0.01% Triton X-100; type: protein-complex assay; parameters: scale not given: the % may be the effect or the level left
How it was run: (§4)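 GyrA and GyrB, expressed in E. coli XL1-Blue and purified, reconstituted 1:1.4 (2.5 nM GyrA, 3.5 nM GyrB). Substrate was 0.5 μg relaxed pRSET A DNA (topoisomerase I-relaxed). Buffer: 25 mM Tris-acetate pH 7.9, 20 mM K acetate, 10 mM Mg acetate, 2 mM DTT, 1.5 mM ATP, 5 mM spermidine, 50 μg/ml BSA. Drug preincubated 10 min on ice; reaction 30 min at 30°C. Run on 1% agarose 20 h, stained with ethidium bromide, bands quantitated. % supercoiled DNA expressed relative to no-drug control.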

[8] = test system: Escherichia coli; assay: Antibacterial activity against Escherichia coli XL1-Blue assessed as complete inhibition at 192 uM with in 30 mins; type: functional, organism-based; how it was run: as §3
[9] = test system: Escherichia coli; assay: Antibacterial activity against Escherichia coli XL1-Blue assessed as growth inhibition at 64 uM after 30 mins; type: functional, organism-based; how it was run: as §3
[10] = test system: Nucleic Acid; assay: Binding affinity to pGEM2 DNA assessed as DNA intercalation at 640 uM by DNA unwinding assay; type: nucleic-acid assay
[11] = test system: Escherichia coli; assay: Inhibition of Escherichia coli recombinant DNA gyrase-mediated supercoiling activity of relaxed pRSET A-DNA at 192 uM by agarose gel electrophoresis; parameters: scale not given: the % may be the effect or the level left; how it was run: as §4
[12] = test system: Nucleic Acid; assay: Binding affinity to pGEM2 DNA assessed as DNA intercalation at 1600 uM by DNA unwinding assay; type: nucleic-acid assay; how it was run: as §2
[13] = molecular target: T1, DNA gyrase (Escherichia coli); assay: Inhibition of Escherichia coli recombinant DNA gyrase assessed as enzyme-mediated supercoiling of relaxed pRSET A-DNA at 640 uM by agarose gel electrophoresis; type: protein-complex assay; parameters: scale not given: the % may be the effect or the level left; how it was run: as §4
[14] = Inhibition of Escherichia coli DNA gyrase B ATPase activity by spectrophotometry
How it was run: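 DNA-independent ATPase of purified E. coli GyrB (40 nM) with 2 mM ATP. ATP hydrolysis coupled to NADH oxidation and read spectrophotometrically. Ki calculated from Ki(app) as Ki = Ki(app)/(1 + [ATP]/Km), taking Km 0.3 mM for E. coli gyrase ATPase.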

[15] = test system: Escherichia coli; assay: Inhibition of Escherichia coli DNA gyrase B ATPase activity up to 1.5 mM by spectrophotometry
How it was run: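 DNA-independent ATPase of purified E. coli GyrB (40 nM) with 2 mM ATP, read spectrophotometrically by coupling ATP hydrolysis to NADH oxidation. Ki calculated as Ki(app)/(1 + [ATP]/Km), with Km 0.3 mM for E. coli gyrase ATPase.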

[16] = test system: Nucleic Acid; assay: Binding affinity to pGEM2 DNA assessed as DNA intercalation at 1.6 mM by DNA unwinding assay
[17] = test system: Nucleic Acid; assay: Binding affinity to pGEM2 DNA assessed as DNA intercalation at 100 uM by DNA unwinding assay; type: nucleic-acid assay; how it was run: as §2

- IC50 [1]: 50 µM
- Activity [2]: 13%
- Activity [3]: 7%
- Activity [4]: Active
- Activity [5]: 12%
SMILES: O=c1ccc2nccc3c4ccccc4n1c23 [CANTHIN-6-ONE]

- IC50 [1]: 1.2 µM
SMILES: O=C(O)c1cn(C2CC2)c2cc(N3CCNCC3)c(F)cc2c1=O [CIPROFLOXACIN]

SMILES: O=NNc1cnc(O)nc1O
- Activity [6]: Active
- Activity [7]: 17%
- IC50 [1]: 338 µM
- Activity [8]: Active
- Activity [9]: Active
- Activity [10]: inactive
- Activity [11]: > 30%
- Activity [12]: inactive
- Activity [13]: 10%
- Ki [14]: 149 µM

- IC50 [1]: 737 µM
- Activity [12]: inactive
SMILES: O=Cc1c[nH]nn1

- IC50 [1]: 814 µM
- Activity [15]: inactive
- Activity [16]: inactive
- Activity [12]: inactive
SMILES: NC(=O)c1[nH]cnc1N

- IC50 [1]: 72 µM
- Activity [17]: inactive
SMILES: O=c1[nH]nc(-c2cc(-c3ccccc3)nc3ccccc23)o1

SMILES: CO[C@@H]1[C@@H](OC(=O)c2ccc(C)[nH]2)[C@@H](O)[C@@H](Oc2ccc3c(O)c(NC(=O)c4c[nH]c(C(=O)Nc5c(O)c6ccc(O[C@H]7OC(C)(C)[C@H](OC)[C@@H](OC(=O)c8ccc(C)[nH]8)[C@H]7O)c(C)c6oc5=O)c4C)c(=O)oc3c2C)OC1(C)C [COUMERMYCIN]
- IC50 [1]: 0.04 µM
